Values after ≈ are worked out from the molar mass of the structure shown.
Columns and labels:
[1] = WHO-TDR: Cytotoxicity; assay type: toxicity, cell-based; conditions: human, MRC5 cells
[2] = system: Plasmodium falciparum K1; assay: WHO-TDR: Malaria; assay type: functional, organism-based, Homo sapiens; conditions: Erythrocyte
Outline: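 This whole-organism screen covered 10,000 drug-likeness-filtered and reactive-group-filtered compounds from Life Chemicals. The target was the Plasmodium falciparum K1 strain in human red blood cells, and the readout was antiplasmodial IC50.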

[3] = system: Trypanosoma cruzi; assay: WHO-TDR: Chagas disease; assay type: functional, organism-based, Homo sapiens; conditions: MRC5
Outline: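 A diverse library of 10,000 compounds from Life Chemicals, filtered for drug-likeness and reactive groups, was screened against intracellular amastigotes of Trypanosoma cruzi Tulahuen CL2 beta-galactosidase strain. The parasites were grown in MRC-5SV2 human lung fibroblast host cells, and a reference drug served as positive control under previously published standard procedures. Antiparasitic potency is given as IC50.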

[4] = system: Trypanosoma brucei brucei; assay: WHO-TDR: Human African Trypanosomiasis (HAT); assay type: functional, organism-based; conditions: Squib-427
Outline: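 Screening used a 10,000-compound diverse library supplied by Life Chemicals and filtered for drug-likeness and reactive groups. Whole bloodstream-form parasites of Trypanosoma brucei Squib 427 strain were assayed according to previously published standard procedures, with reference drugs as positive controls. The reported measure is IC50, reflecting antiparasitic potency.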

[5] = system: Leishmania infantum; assay: WHO-TDR: Leishmaniasis; assay type: functional, organism-based, Mus musculus; conditions: Macrophage
Outline: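 The screened collection came from Life Chemicals: 10,000 diverse compounds selected after filtering for drug-likeness and reactive groups. Each was tested in a whole-organism assay against Leishmania infantum MHOM/MA(BE)/67 amastigotes inside murine peritoneal macrophages, using previously published standard procedures and a reference drug as positive control. Results are IC50 values for antiparasitic potency.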

[6] = system: Schistosoma mansoni; assay: WHO-TDR: Schistosomiasis; assay type: functional; design: concentration or dose not given beside the values
Outline: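 A diverse library of 10,000 compounds from Life Chemicals, filtered for drug-likeness and reactive groups, was screened against whole larval and/or adult Schistosoma mansoni worms of the Puerto Rican strain. Previously published standard procedures were followed, with a reference drug as positive control. Activity is given as percent inhibition and as IC50.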

[7] = system: Onchocerca ochengi; assay: WHO-TDR: Onchocerciasis; assay type: functional; design: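 at 12.5 µM on microfilariae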
Outline: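 A diverse library of 10,000 compounds from Life Chemicals, filtered for drug-likeness and reactive groups, was screened against whole microfilariae of Onchocerca ochengi or Onchocerca lienalis. These animal pathogens served as stand-ins for the human parasite. Activity is given as percent inhibition and as IC50.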

[8] = system: Brugia malayi; assay: WHO-TDR: Lymphatic Filariasis; assay type: functional; design: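 tested at 10 µM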
Outline: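 A diverse library of 10,000 compounds from Life Chemicals was screened against Brugia malayi microfilariae in a whole-organism assay. The library had been filtered for drug-likeness and reactive groups. Activity is given as percent inhibition and as IC50.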

Row | SMILES | IC50 [1] [µg/mL] | IC50 [2] [µg/mL] | IC50 [3] [µg/mL] | IC50 [4] [µg/mL] | IC50 [5] [µg/mL] | % Inhibition [6] [%] | % Inhibition [7] [%] | % Inhibition [8] [%]
1 | COc1ccc(CCC(=O)NCCc2ccc(N3CCCC3)cc2)cc1 | > 10.6 | > 10.6 | > 10.6 | > 10.6 | 0.342 (≈ 0.97 µM) | 0 | 0 | 0
2 | O=S(=O)(CCCOc1ccc(F)cc1)NCc1ccccc1Cl | > 10.7 | > 10.7 | 7.84 (≈ 21.9 µM) | > 10.7 | > 10.7 | 0 | 100 | 0
3 | CSc1cccc(C(=O)N(Cc2cccnc2)c2nc3ccc(S(C)(=O)=O)cc3s2)c1 | > 14.1 | 8.28 (≈ 17.6 µM) | 0.383 (≈ 0.816 µM) | > 14.1 | > 14.1 | 0 | 0 | 0
4 | O=C(CN1CCN(c2nccn2-c2cccc(Cl)c2)CC1)Nc1ccc(F)cc1F | > 15.1 | 12.6 (≈ 29.2 µM) | 4.67 (≈ 10.8 µM) | 4.79 (≈ 11.1 µM) | 4.9 (≈ 11.4 µM) | 0 | 100 | 0
5 | O=S(=O)(CCCOc1ccc(F)cc1)N1CCc2ccccc21 | > 10.1 | > 10.1 | 3.09 (≈ 9.2 µM) | 3.22 (≈ 9.6 µM) | > 10.1 | 0 | 100 | 0
6 | CC(C)(C)C(=O)N1CCN(c2ccc(-c3ccncc3)nn2)CC1 | > 9.76 | > 9.76 | > 9.76 | > 9.76 | > 9.76 | 100 | 0 | 33.33
7 | COc1ccccc1C(=O)N1CCN(c2nccn2-c2ccccc2F)CC1 | > 12.5 | > 12.5 | > 12.5 | > 12.5 | > 12.5 | 25 | 100 | 0
8 | COc1ccc(OC)c(Nc2c(C#N)cnc3ccc(Cl)cc23)c1 | 1.08 (≈ 3.18 µM) | > 11.3 | 3.08 (≈ 9.07 µM) | > 11.3 | 0.365 (≈ 1.07 µM) | 0 | 0 | 20
9 | O=C(NCCNC(=O)c1cccc(Cl)c1)c1ccc(NC(=O)c2ccc(F)cc2)cc1 | > 13.2 | > 13.2 | > 13.2 | > 13.2 | 0.427 (≈ 0.971 µM) | 0 | 0 | 0
10 | O=c1ccc(-c2ccc(F)cc2)nn1CCCNS(=O)(=O)/C=C/c1ccccc1 | 6.58 (≈ 15.9 µM) | 6.97 (≈ 16.9 µM) | > 12.4 | 5.43 (≈ 13.1 µM) | > 12.4 | 0 | 100 | 0
11 | Cc1ccc(S(=O)(=O)NCCNc2ccc(Nc3cccc(C)n3)nn2)c(C)c1 | > 12.4 | > 12.4 | 3.96 (≈ 9.61 µM) | 4.01 (≈ 9.71 µM) | 8.43 (≈ 20.4 µM) | 0 | 100 | 0
12 | CS(=O)(=O)N1CCCC1C(=O)Nc1nc(-c2ccc(Cl)s2)cs1 (stereo not given) | > 11.8 | 3.6 (≈ 9.18 µM) | > 11.8 | > 11.8 | > 11.8 | 0 | 100 | 0
13 | O=C(Cc1csc(NC(=O)c2ccc[nH]c2=O)n1)NCc1ccncc1 | > 11.1 | > 11.1 | > 11.1 | > 11.1 | > 11.1 | 100 | 0 | 20
14 | O=C(CCCn1nc(-c2ccccc2)ccc1=O)N1CCN(c2ccccc2F)CC1 | > 12.6 | > 12.6 | 3.81 (≈ 9.07 µM) | 4.04 (≈ 9.6 µM) | > 12.6 | 25 | 100 | 0
15 | O=C(Nc1nnc(-c2ccc(Br)s2)o1)c1ccno1 | > 10.2 | > 10.2 | > 10.2 | > 10.2 | 0.331 (≈ 0.97 µM) | 16.7 | 0 | 0
